ChEMBL document CHEMBL1123753, “Substituted 1,3,4-thiadiazoles with anticonvulsant activity. 3. Guanidines” (J Med Chem, 1987)

What was measured:
[1] = test system: Mus musculus; assay: Maximal metrazole seizures was determined for the inhibition of hind limb tonus in mouse 1 hr after po dosing; type: functional; conditions: Hindlimb
Summary of the method: (§1)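 Oral dosing, with seizures assessed 1 h later. The endpoint is inhibition of hind limb tonus, expressed as ED50 in mg/kg po.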

[2] = test system: Mus musculus; assay: Maximal electroshock seizures was determined for the inhibition of hind limb tonus in mouse by 1 hr after po dose; type: functional; conditions: Hindlimb; summary of the method: as §1
[3] = Tested for the neurotoxicity in mouse rotarod test was reported 1 hr after po dosing; type: toxicity, organism-based; conditions: in vivo
Summary of the method: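 Trained mice were placed on a rotating rod 1 h after oral dosing. TD50 (mg/kg) is the dose at which 50% of animals fall off the rod, reported with its range.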

[4] = test system: Rattus norvegicus; assay: Maximal electroshock seizures determined for the inhibition of hind limb tonus in rat 1 hr after po dosing; type: functional; conditions: Hindlimb; summary of the method: as §1
[5] = Tested for the neurotoxicity in mouse rotarod test was reported 2 hr after po dosing; type: toxicity, organism-based; conditions: in vivo

| SMILES | ED50 [1] [mg/kg] | ED50 [2] [mg/kg] | TD50 at 1 h [3] [mg/kg] | ED50 [4] [mg/kg] | TD50 at 2 h [5] [mg/kg] |
| --- | --- | --- | --- | --- | --- |
| CN(C1=NCCN1)c1nnc(-c2ccccc2C(F)(F)F)s1 | > 100 | > 100 | – | – | – |
| FC(F)(F)c1ccccc1-c1nnc(NC2=NCCN2)s1 | > 100 | > 100 | – | – | – |
| C/N=C(\N)Nc1nnc(-c2ccccc2C(F)(F)F)s1 | 44 | 49 | > 400 | – | – |
| CCCC/N=C(\N)Nc1nnc(-c2ccccc2C(F)(F)F)s1 | 225 | 142 | – | – | – |
| N=C(N)Nc1nnc(-c2ccccc2C(F)(F)F)s1 | 45 | 27 | 384 | 22 | – |
| CN(C)CCC/N=C(\N)Nc1nnc(-c2ccccc2C(F)(F)F)s1 | > 100 | > 100 | – | – | – |
| COCCC/N=C(\N)Nc1nnc(-c2ccccc2C(F)(F)F)s1 | 78 | > 100 | – | – | – |
| N=C(NCc1ccccc1)Nc1nnc(-c2ccccc2C(F)(F)F)s1 | > 100 | > 100 | – | – | – |
| CN(N)c1nnc(-c2ccc(-c3ccccc3)cc2)s1 | 27 | 18 | – | 16 | > 1000 |
| NC(=O)N1c2ccccc2C=Cc2ccccc21 [CARBAMAZEPINE] | 11 | 20 | – | 4 | – |
| CCC1(c2ccccc2)C(=O)NC(=O)NC1=O [PHENOBARBITAL] | 4 | 12 | – | 9 | – |
| O=C1NC(=O)C(c2ccccc2)(c2ccccc2)N1 [PHENYTOIN] | 8 | 8 | – | 14 | – |
